# This is a sample that favours compounds with a hit; in the whole collection about 4.1% have one here.
# KCC2 mod: KCC2 cotransporter modulators, thallium flux, primary screen, cell-based, HEK293 KCC2, FluoZin-2 fluorescence, MLSMR. actives 2.2% (n = 190,000). AID 1456, 2008. B-score of Tl+ flux slope (higher = more flux/activation; lower = inhibition) at 10 µM. KCC2 cells, thallium flux FluoZin-2 fluorescence;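 active = thallium flux slope and its plate-corrected score both differing from the plate sample mean at a set confidence after two filtering rounds, in either direction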;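 also: slope of fluorescence scaled to starting intensity during 10 to 20 s after thallium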
# KCNQ1 act: potentiators or activators of KCNQ1 channel, primary screen, cell-based, thallium flux, high-throughput. B-score at 10 µM. AID 2648, 2010. CHO-K1 KCNQ1, thallium flux FluxOR fluorescence; hits give high values. actives 0.35% (n = 310,000);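 active = fluorescence ratio B-score, a plate-corrected score, at least three library SD, with initial intensity B-score within 5 SD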
#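 Assay system: CHO-K1 cells stably expressing KCNQ1; Medium: assay buffer with matched DMSO; Also added: K+/Tl+ depolarizing stimulus; Dosing: single dose; Timing: dye 90 min, compound 20 min, room temperature; Measured by: kinetic FluxOR thallium fluorescence, 10-s 1-Hz baseline, 110-s post-stimulus read; Read-out: peak-minus-minimum fluorescence over initial fluorescence, negative-control normalized, B-scored.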
# hERG protect: hERG rescue from dofetilide block, primary screen, cell-based, CHO-hERG, FluxOR thallium flux, dofetilide IC70; Voltage-gated inwardly rectifying potassium channel KCNH2 (Homo sapiens), Q12809; dofetilide IC70 present; activation (rescue from dofetilide block), less the hit threshold, % at 10 µM; actives 0.51% (n = 310,000); AID 1511, 2009;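 active = activation above the mean of controls blocked by dofetilide plus 5 SD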;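 also: thallium influx through hERG after potassium depolarization seen as dye fluorescence rise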
# Target sequence (Q12809 whole entry, looked up): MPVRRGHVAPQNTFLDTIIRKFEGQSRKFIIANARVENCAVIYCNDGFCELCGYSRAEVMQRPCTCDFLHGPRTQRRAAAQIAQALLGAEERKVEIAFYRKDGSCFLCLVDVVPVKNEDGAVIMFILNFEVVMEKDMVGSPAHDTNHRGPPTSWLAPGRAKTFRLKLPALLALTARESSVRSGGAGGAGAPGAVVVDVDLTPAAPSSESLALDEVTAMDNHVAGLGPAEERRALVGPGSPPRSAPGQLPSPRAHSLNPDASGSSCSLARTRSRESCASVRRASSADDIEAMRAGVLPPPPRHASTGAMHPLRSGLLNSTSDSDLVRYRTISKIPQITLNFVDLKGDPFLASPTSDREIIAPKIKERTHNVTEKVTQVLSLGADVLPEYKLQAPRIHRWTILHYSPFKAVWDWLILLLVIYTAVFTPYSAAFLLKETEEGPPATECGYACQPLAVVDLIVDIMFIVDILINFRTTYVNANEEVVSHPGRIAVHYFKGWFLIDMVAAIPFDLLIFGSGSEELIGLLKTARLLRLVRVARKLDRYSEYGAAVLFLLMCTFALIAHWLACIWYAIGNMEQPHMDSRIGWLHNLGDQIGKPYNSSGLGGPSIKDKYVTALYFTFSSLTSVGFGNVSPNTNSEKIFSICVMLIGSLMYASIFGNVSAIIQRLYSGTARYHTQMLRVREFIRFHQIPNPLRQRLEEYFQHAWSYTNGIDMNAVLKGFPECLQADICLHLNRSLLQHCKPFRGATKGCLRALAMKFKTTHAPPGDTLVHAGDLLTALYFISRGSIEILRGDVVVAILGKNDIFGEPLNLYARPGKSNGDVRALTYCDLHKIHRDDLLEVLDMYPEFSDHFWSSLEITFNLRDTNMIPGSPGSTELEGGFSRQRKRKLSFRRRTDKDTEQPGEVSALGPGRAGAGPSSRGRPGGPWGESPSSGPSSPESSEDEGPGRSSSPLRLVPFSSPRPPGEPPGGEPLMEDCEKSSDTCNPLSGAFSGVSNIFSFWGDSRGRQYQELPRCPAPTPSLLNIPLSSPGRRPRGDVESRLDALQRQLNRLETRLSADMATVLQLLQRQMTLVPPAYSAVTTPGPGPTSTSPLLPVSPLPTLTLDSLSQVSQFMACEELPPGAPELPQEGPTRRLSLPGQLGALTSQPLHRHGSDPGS
# KCNQ1 inh: inhibitors of human KCNQ1 channel, primary screen, cell-based, thallium flux, high-throughput. CHO-K1 KCNQ1, FluxOR thallium flux fluorescence; hits give high values. B-score at 10 µM. actives 1.3% (n = 310,000);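 active = compounds whose thallium flux B-score, printed positive for inhibition, exceeds three library SD while starting fluorescence stays within three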;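 also: channel opened by potassium depolarization with thallium stimulus after 20 min compound exposure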
# KCNK9 block: KCNK9 potassium channel inhibitors, primary screen, HEK293 cells, thallium flux. FluxOR thallium flux fluorescence; hits give low values. B-score at 10 µM. actives 1.2% (n = 310,000);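 active = ratio B-score over 3 SD below the library mean, with starting fluorescence within 5 SD of its mean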;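 also: negative B-score means less thallium flux so channel inhibition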
# KCNK3 inh: human KCNK3 channel inhibitors, primary screen, CHO cells, FluxOR thallium flux, B-score | AID 602410, 2012 | FluxOR fluorescence; hits give low values | Potassium channel subfamily K member 3 (Homo sapiens), O14649 | actives 0.84% (n = 340,000) | B-score at 10 µM;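 active = B-score under library mean minus 4 SD, starting fluorescence ratio at most library mean plus 5 SD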;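 also: more negative B-score means stronger inhibition of thallium flux through KCNK3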
# KCNK9 inh conf: KCNK9 potassium channel inhibitors, confirmation, HEK293 cells, thallium flux, duplicate | actives 43% (n = 4,900) | shares compounds with KCNK9 block | FluxOR thallium flux fluorescence | inhibition, % at 10 µM;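 active = thallium signal inhibited by more than 5 SD of the compound-free buffer control wells, on both duplicate plates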;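 also: 0% = assay buffer control wells without compound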
# Kir2-1 spec: mouse Kir2.1 channel inhibition, confirmation, selectivity assay for KCNK9 modulator project, cell-based, HEK293, thallium flux; shares compounds with KCNK9 block; Kir2.1 cells, FluxOR thallium flux fluorescence; inhibition, % at 10 µM; actives 4% (n = 4,900); AID 492993, 2010;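 active = thallium signal drop more than 5 SD beyond the mean of the no-compound control wells, seen in both duplicate plates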;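 also: signal is fluorescence rise after thallium addition divided by baseline fluorescence; plate controls were assay buffer only for no effect and full block by chlorpromazine control for full effect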
# HEK293 Tl ctr: thallium flux in non-induced HEK293 cells, confirmation, counter-screen for KCNK9 inhibitor project, cell-based, second counter screen, non-induced KCNK9-HEK293; shares compounds with KCNK9 block; FluxOR thallium flux; inhibition, % at 10 µM; AID 492997, 2010; actives 40% (n = 4,900);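 active = thallium signal drop beyond 5 SD of the untreated control mean, on both duplicate plates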;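 also: plate controls were buffer only IC0 wells for no effect and SID17386958 at its maximal inhibitory level for full effect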
# The depositor's hits bear a star; i = inactive; / = not tested or not shown.
SMILES,KCC2 mod,KCNQ1 act,hERG protect,KCNQ1 inh,KCNK9 block,KCNK3 inh,KCNK9 inh conf,Kir2-1 spec,HEK293 Tl ctr
CCN1CCN(Cc2nc3cc(NC(=O)COc4ccc([N+](=O)[O-])cc4)ccc3n2C)CC1,/,i,-8,i,i,i,/,/,/
C=CCN1C(=O)C(Cc2ccccc2)S/C1=N/N=C/c1cccs1 (stereo not drawn),-0.76,i,-9,8*,i,i,i,i,i
CN(C(=O)c1cccc(NC(=O)Cc2cccc(NC(=O)C3CCCN(C(=O)c4ccccc4)C3)c2)c1)C1CCC1 (stereo not drawn),/,/,/,/,/,i,/,/,/
CCn1cc(C2=NC(CCSC)CO2)c2ccccc21 (stereo not drawn),-0.01,i,-22,i,i,i,i,i,i
COc1ccc(NC(=O)CSc2nnc(Cc3cccs3)n2-c2ccc(C)cc2)cc1,-1.1,i,-7,i,i,i,i,i,i
CC(=O)N1CCCC(C(=O)c2ccc3c4c(cccc24)CC3)C1 (stereo not drawn),-0.15,i,-10,i,i,i,i,i,i
O=[N+]([O-])c1ccc(NN=Cc2ccccc2)nc1,/,/,/,/,/,i,/,/,/
CCCCCCCCCC[N+](C)(C)CC/C=C1/c2ccccc2Sc2ccc(Cl)cc21,/,i,-14,i,-13*,i,58%*,50%*,i
Cc1nn(-c2ccccc2)c(C)c1/C=N/NC(=O)c1cc(C(C)(C)C)[nH]n1,/,i,-13,i,i,i,/,/,/
O=c1c2c(-c3ccccc3)csc2ncn1/N=C/c1cccc([N+](=O)[O-])c1O,-2.2,i,-5,i,i,i,/,/,/
Cc1ccc(NC(=S)NC(=O)C2CCCC2)c(Br)c1,/,/,/,/,/,i,/,/,/
Cc1cc(C(=O)Cn2nc(C(=O)O)c3ccccc3c2=O)c(C)n1-c1cccc(C(F)(F)F)c1,-1.8,i,-8,i,i,i,i,i,i
Clc1cccc(N2CCN(Cc3nnc(-c4ccccc4)o3)CC2)c1,-0.3,i,-13,i,i,i,i,i,i
COc1cc(C(=O)NCC(=O)N/N=C/c2ccc(-c3cccc([N+](=O)[O-])c3)o2)cc(OC)c1OC,/,i,-14,i,i,i,/,/,/
Cc1ccc(N2CC(C(=O)Nc3ccc(S(=O)(=O)N4CCOCC4)cc3)CC2=O)cc1Cl (stereo not drawn),/,i,-9,i,i,i,/,/,/
CCCCn1c(N)c(N(CC(C)C)C(=O)CN2C(=O)NC3(CCC(C(C)(C)CC)CC3)C2=O)c(=O)[nH]c1=O (stereo not drawn),/,/,/,/,/,i,/,/,/
O=C(N/N=C/c1ccc([N+](=O)[O-])s1)c1ccccc1Br,0.9,i,-9,i,i,i,/,/,/
CSCCC(C(=O)OCC(=O)c1ccc(C)c(C)c1)N1C(=O)c2cc(Cl)c(Cl)cc2C1=O (stereo not drawn),0.4,i,-14,i,i,i,i,i,i
Cc1nn(Cc2ccccc2)c(Cl)c1C(=O)OCc1nnc(-c2ccc(Cl)cc2)o1,/,i,-13,i,i,i,i,i,i

# Screens (PubChem)
